From ChEMBL document CHEMBL1145636, “Discovery of a novel and potent series of thieno[3,2-b]pyridine-based inhibitors of c-Met and VEGFR2 tyrosine kinases” (Bioorg Med Chem Lett, 2008)
pIC50: −log10 of the molar value. In brackets after ≈: the same amount, converted by molar mass. Values belong to the molecule of their own block, whether it stands above or below them.

Tests used:
[1] = target: T1, Vascular endothelial growth factor receptor 2 (Homo sapiens, UniProt P35968); experiment: Inhibition of GST tagged VEGFR2 expressed in Sf9 cells
T1 sequence (P35968 whole entry, the tested form may be a part): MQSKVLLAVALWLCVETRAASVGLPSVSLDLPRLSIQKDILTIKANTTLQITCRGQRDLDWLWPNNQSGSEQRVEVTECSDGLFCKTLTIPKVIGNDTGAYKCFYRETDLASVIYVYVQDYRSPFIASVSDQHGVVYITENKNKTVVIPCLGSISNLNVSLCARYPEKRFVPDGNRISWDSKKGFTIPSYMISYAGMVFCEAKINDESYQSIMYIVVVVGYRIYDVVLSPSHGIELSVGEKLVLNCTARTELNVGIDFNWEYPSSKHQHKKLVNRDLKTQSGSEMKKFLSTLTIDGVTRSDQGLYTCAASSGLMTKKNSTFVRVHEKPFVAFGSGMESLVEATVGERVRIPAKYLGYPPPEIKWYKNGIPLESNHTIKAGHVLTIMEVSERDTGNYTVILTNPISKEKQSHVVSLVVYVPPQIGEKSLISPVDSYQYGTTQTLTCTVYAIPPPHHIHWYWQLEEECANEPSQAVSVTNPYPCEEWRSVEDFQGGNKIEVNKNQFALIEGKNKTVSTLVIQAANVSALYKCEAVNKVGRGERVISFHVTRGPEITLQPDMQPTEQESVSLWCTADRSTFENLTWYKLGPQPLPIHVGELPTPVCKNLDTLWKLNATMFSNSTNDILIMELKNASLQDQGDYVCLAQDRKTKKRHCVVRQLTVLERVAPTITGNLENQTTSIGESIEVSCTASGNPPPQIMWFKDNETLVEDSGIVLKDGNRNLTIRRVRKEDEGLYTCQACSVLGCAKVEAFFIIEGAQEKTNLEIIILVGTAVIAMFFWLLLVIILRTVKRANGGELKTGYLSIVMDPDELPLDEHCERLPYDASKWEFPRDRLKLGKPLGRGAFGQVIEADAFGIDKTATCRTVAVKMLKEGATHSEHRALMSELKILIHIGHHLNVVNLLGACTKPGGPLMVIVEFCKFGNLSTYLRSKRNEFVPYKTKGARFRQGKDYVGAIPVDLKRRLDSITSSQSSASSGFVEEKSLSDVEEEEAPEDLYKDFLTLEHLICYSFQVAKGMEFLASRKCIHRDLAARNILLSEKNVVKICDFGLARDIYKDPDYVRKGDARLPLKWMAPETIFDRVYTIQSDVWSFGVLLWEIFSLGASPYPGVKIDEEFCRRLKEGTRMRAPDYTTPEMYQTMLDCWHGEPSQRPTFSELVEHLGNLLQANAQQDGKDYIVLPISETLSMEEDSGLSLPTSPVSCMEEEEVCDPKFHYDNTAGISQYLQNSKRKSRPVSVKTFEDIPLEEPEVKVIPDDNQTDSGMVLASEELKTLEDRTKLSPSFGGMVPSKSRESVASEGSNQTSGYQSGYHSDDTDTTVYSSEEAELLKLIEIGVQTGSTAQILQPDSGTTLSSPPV
In short: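 GST-fused VEGFR2 catalytic domain, baculovirus-expressed in Sf9 cells (MOI 0.1), glutathione-agarose purified; 5 nM enzyme preincubated with inhibitor and Mg-ATP on ice 4 min, then reacted on immobilized poly(Glu4,Tyr) at 30 °C for 10 min in 60 mM Hepes pH 7.5, MgCl2/MnCl2; ATP 0.6 (2× Km); Eu anti-phosphotyrosine TR-fluorescence; seven concentrations in triplicate, four-parameter IC50 fit.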

[2] = target: T2, Hepatocyte growth factor receptor (Homo sapiens, UniProt P08581); experiment: Inhibition of TPR-Met fusion protein assessed as Y1230-34-35 phosphorylation
Target sequence in this assay (P08581 25-1390 limits assumed): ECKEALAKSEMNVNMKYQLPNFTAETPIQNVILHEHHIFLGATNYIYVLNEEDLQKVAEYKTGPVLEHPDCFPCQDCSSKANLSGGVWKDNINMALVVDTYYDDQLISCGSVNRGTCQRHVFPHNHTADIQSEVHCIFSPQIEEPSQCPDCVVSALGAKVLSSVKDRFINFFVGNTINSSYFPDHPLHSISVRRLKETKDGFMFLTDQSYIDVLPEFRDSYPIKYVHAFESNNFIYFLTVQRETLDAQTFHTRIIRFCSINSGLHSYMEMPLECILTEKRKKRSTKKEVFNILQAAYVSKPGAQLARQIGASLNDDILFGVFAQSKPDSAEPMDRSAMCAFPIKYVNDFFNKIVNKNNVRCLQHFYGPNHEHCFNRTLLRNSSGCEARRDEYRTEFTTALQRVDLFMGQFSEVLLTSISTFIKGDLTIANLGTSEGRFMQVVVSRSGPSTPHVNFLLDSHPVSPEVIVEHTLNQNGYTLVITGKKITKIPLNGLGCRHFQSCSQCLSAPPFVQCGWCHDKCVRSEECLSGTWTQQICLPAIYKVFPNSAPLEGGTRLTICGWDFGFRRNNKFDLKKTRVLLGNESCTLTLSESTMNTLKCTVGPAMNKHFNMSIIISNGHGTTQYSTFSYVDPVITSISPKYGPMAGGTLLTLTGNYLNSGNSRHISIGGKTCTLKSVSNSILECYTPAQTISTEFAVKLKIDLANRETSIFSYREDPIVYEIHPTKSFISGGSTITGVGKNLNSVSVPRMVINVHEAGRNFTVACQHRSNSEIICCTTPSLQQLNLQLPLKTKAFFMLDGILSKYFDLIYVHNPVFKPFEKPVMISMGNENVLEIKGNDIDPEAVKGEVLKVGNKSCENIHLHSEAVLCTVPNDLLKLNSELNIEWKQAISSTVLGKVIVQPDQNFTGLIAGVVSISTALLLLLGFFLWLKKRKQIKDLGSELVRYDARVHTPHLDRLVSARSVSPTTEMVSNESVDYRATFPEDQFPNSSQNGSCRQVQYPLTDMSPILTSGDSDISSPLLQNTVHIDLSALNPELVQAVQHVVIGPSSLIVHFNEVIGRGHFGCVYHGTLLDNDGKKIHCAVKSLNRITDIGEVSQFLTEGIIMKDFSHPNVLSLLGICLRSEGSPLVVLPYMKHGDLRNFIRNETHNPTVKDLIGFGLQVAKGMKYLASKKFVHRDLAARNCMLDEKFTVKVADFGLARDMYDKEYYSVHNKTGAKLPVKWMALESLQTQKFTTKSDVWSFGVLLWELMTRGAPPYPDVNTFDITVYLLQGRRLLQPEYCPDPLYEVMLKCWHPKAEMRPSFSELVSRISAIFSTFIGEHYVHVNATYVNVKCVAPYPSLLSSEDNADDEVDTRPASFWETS

[3] = target: T2, Hepatocyte growth factor receptor; experiment: Inhibition of GST tagged c-Met expressed in High Five cells
Target sequence in this assay (P08581 whole entry, the tested form may be a part): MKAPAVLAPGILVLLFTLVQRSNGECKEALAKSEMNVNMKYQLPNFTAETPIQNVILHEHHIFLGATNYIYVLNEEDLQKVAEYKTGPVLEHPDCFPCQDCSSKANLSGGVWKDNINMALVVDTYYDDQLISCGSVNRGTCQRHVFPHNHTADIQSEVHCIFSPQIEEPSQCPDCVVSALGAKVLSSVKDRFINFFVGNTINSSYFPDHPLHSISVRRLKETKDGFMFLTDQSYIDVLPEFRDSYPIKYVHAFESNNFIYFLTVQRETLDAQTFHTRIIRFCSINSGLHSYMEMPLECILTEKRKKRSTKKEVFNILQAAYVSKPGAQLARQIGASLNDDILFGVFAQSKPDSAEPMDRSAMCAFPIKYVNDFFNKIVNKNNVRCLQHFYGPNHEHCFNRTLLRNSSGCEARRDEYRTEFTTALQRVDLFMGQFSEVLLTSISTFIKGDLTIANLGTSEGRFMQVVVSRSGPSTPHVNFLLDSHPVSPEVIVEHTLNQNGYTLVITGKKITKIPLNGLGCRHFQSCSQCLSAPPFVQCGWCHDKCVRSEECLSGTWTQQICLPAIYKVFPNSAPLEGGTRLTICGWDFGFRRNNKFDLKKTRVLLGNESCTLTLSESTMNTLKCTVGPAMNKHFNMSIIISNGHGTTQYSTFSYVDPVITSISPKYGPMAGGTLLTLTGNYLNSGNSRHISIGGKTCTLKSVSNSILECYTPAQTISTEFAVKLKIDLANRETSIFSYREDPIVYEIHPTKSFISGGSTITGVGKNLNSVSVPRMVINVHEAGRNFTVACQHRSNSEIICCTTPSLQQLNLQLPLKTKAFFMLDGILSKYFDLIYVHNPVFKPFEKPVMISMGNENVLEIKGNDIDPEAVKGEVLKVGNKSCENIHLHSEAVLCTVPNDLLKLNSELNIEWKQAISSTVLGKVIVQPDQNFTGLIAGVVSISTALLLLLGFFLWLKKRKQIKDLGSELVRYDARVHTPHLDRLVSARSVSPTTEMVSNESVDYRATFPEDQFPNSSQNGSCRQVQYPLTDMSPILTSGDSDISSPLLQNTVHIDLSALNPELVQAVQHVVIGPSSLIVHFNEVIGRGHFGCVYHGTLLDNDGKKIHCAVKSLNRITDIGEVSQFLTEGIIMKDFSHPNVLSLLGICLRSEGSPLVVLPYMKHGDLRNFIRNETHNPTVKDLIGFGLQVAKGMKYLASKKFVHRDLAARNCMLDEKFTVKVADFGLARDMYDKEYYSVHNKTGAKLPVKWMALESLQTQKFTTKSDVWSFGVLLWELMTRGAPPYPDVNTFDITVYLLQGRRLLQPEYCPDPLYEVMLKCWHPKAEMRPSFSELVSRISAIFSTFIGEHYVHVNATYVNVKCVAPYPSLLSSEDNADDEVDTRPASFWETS

[4] = Solubility of compound; assay type: physicochemical
[5] = Half life in Sprague-Dawley rat at 2.5 mg/kg, iv; assay type: ADME, organism-based; design: dose 2.5 mg/kg, route intravenous; details: in vivo
In short: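 Female Sprague–Dawley rats were given a single iv dose of 2.5 mg/kg (four animals) in DMSO. The test material had >95% chromatographic purity. Plasma was analysed by HPLC with triple-quadrupole MS, and PK parameters were calculated from the concentration–time data.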

[6] = Clearance in Sprague-Dawley rat; assay type: ADME, organism-based; details: in vivo
[7] = Volume of distribution at steady state in Sprague-Dawley rat; assay type: ADME, organism-based; details: in vivo, read-out: Vdss
[8] = Tmax in Sprague-Dawley rat at 5 mg/kg, po; assay type: ADME, organism-based; design: dose 5 mg/kg, route oral; details: in vivo
[9] = Cmax in Sprague-Dawley rat at 5 mg/kg, po; assay type: ADME, organism-based; design: dose 5 mg/kg, route oral; details: in vivo
[10] = AUC in Sprague-Dawley rat at 5 mg/kg, po; assay type: ADME, organism-based; design: dose 5 mg/kg, route oral; details: plasma
[11] = Oral bioavailability in Sprague-Dawley rat at 5 mg/kg; assay type: ADME, organism-based; details: in vivo
In short: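 An iv reference arm received 2.5 mg/kg (four animals) in DMSO. Plasma was analysed by HPLC-triple-quadrupole MS, and %F was derived from po versus iv exposure.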

[12] = Half life in Beagle dog at 0.8 mg/kg, iv; assay type: ADME, organism-based, Canis lupus familiaris; design: dose 0.8 mg/kg, route intravenous; details: in vivo
[13] = test system: Canis familiaris; experiment: Clearance in Beagle dog at 0.8 mg/kg, iv or 5 mg/kg, po; assay type: ADME, organism-based, Canis lupus familiaris; details: in vivo
[14] = Volume of distribution at steady state in Beagle dog at 0.8 mg/kg, iv or 5 mg/kg, po; assay type: ADME, organism-based, Canis lupus familiaris; details: in vivo, read-out: Vdss
[15] = Tmax in Beagle dog at 5 mg/kg, po; assay type: ADME, organism-based, Canis lupus familiaris; design: dose 5 mg/kg, route oral; details: in vivo
[16] = Cmax in Beagle dog at 5 mg/kg, po; assay type: ADME, organism-based, Canis lupus familiaris; design: dose 5 mg/kg, route oral; details: in vivo
[17] = test system: Canis familiaris; experiment: AUC in Beagle dog at 5 mg/kg, po; assay type: ADME, organism-based, Canis lupus familiaris, Plasma; design: dose 5 mg/kg, route oral; details: in vivo
[18] = test system: Canis familiaris; experiment: Oral bioavailability in Beagle dog at 5 mg/kg; assay type: ADME, organism-based, Canis lupus familiaris; details: in vivo
[19] = target: T1, Vascular endothelial growth factor receptor 2; experiment: Inhibition of human VEGFR2-dependent ERK phosphorylation in HUVEC; assay type: cell-based
[20] = test system: COLO 205; experiment: Antitumor activity in human Colo205 cells xenografted mouse assessed as tumor growth inhibition at 20 mg/kg, po once daily after 16 days; assay type: functional; details: COLO 205, 384 h, read-out: TGI
In short: (§1)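 Human tumor xenografts in mice; test agent given orally at 20 mg/kg once daily; efficacy expressed as percent tumor growth inhibition.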

[21] = test system: DU-145; experiment: Antitumor activity in human DU145 cells xenografted mouse assessed as tumor growth inhibition at 20 mg/kg, po once daily after 11 days; assay type: functional; details: DU-145, 264 h, read-out: TGI; in short: as §1
[22] = test system: HCT-116; experiment: Antitumor activity in human HCT116 cells xenografted mouse assessed as tumor growth inhibition at 20 mg/kg, po once daily after 14 days; assay type: functional; details: HCT-116, 336 h, read-out: TGI; in short: as §1
[23] = test system: HOS-TE85; experiment: Antitumor activity in human MNNGHOS cells xenografted mouse assessed as tumor growth inhibition at 20 mg/kg, po once daily after 26 days; assay type: functional; details: HOS-TE85, 624 h, read-out: TGI; in short: as §1
[24] = test system: MKN-45; experiment: Antitumor activity in human MKN45 cells xenografted mouse assessed as tumor growth inhibition at 20 mg/kg, po once daily after 13 days; assay type: functional; details: MKN-45, 312 h, read-out: TGI; in short: as §1
[25] = target: Cytochrome P450 3A4 (Homo sapiens, UniProt P08684); experiment: Inhibition of CYP3A4 at 10 uM; assay type: ADME
[26] = target: Vascular endothelial growth factor receptor 1 (Homo sapiens) (UniProt P17948); experiment: Inhibition of VEGFR1 at 100 nM
In short: (§2)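 Radiometric protein kinase assays run through an outsourced kinase selectivity screening service; test agent at 100 nM, percent inhibition of each enzyme reported.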

[27] = target: Vascular endothelial growth factor receptor 3 (Homo sapiens) (UniProt P35916); experiment: Inhibition of VEGFR3 at 100 nM; in short: as §2
[28] = target: Glycogen synthase kinase-3 beta (Homo sapiens) (UniProt P49841); experiment: Inhibition of GSK3-beta at 100 nM; in short: as §2
Chain of Glycogen synthase kinase-3 beta (Homo sapiens) (P49841 whole entry, looked up): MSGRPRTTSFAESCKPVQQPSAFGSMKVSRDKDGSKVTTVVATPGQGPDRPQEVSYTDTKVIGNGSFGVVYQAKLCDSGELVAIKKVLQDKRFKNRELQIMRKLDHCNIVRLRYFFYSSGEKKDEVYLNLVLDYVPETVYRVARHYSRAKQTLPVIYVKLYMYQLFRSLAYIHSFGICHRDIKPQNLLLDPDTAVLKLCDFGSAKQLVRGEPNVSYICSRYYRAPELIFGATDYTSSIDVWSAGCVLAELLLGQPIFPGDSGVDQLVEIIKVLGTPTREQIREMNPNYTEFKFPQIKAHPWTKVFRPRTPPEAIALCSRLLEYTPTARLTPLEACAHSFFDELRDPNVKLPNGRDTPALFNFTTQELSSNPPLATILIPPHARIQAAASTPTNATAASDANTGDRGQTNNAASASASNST

[29] = target: Macrophage-stimulating protein receptor (Homo sapiens) (UniProt Q04912); experiment: Inhibition of Ron at 100 nM; in short: as §2
[30] = target: Angiopoietin-1 receptor (Homo sapiens) (UniProt Q02763); experiment: Inhibition of Tie2 at 100 nM; in short: as §2
[31] = target: Receptor-type tyrosine-protein kinase FLT3 (Homo sapiens) (UniProt P36888); experiment: Inhibition of Flt3 at 100 nM; in short: as §2
[32] = target: Mast/stem cell growth factor receptor Kit (Homo sapiens) (UniProt P10721); experiment: Inhibition of c-Kit at 100 nM; in short: as §2
[33] = target: Tyrosine-protein kinase ABL1 (Homo sapiens) (UniProt P00519); experiment: Inhibition of Abl at 100 nM; in short: as §2
[34] = target: High affinity nerve growth factor receptor (Homo sapiens) (UniProt P04629); experiment: Inhibition of TrkA at 100 nM; in short: as §2
[35] = target: Serine/threonine-protein kinase Chk1 (Homo sapiens) (UniProt O14757); experiment: Inhibition of CHK1 at 100 nM; in short: as §2
Chain of Serine/threonine-protein kinase Chk1 (Homo sapiens) (O14757 whole entry): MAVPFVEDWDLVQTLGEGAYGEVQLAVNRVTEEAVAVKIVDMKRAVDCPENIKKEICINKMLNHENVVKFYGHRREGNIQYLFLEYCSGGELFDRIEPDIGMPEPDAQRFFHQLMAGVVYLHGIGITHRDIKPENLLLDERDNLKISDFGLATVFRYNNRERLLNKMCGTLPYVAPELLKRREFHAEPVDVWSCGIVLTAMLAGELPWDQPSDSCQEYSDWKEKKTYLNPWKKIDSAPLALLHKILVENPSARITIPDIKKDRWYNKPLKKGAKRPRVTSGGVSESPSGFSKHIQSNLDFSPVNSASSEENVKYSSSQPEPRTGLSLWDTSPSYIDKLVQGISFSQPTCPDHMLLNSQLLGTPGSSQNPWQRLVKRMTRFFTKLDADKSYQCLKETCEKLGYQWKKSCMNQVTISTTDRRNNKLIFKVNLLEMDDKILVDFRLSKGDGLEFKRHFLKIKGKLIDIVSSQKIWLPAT

[36] = target: Epidermal growth factor receptor (Homo sapiens) (UniProt P00533); experiment: Inhibition of EGFR at 100 nM; in short: as §2
[37] = target: Insulin-like growth factor 1 receptor (Homo sapiens) (UniProt P08069); experiment: Inhibition of IGF1R at 100 nM; in short: as §2
[38] = target: Inhibitor of nuclear factor kappa-B kinase subunit beta (Homo sapiens) (UniProt O14920); experiment: Inhibition of IKK-beta at 100 nM; in short: as §2
[39] = target: Tyrosine-protein kinase JAK2 (Homo sapiens) (UniProt O60674); experiment: Inhibition of JAK2 at 100 nM; in short: as §2
[40] = Inhibition of JNK1-alpha-1 at 100 nM; in short: as §2

SMILES: O=C(Cc1ccccc1)NC(=S)Nc1ccc(Oc2ccnc3cc(-c4cccs4)sc23)c(F)c1
- pIC50 [1]: 7.49

SMILES: O=C(Cc1ccccc1)NC(=S)Nc1ccc(Oc2ccnc3cc(-c4ncccn4)sc23)c(F)c1
- pIC50 [1]: 7.03

SMILES: O=C(Cc1ccccc1)NC(=S)Nc1ccc(Oc2ccnc3ccsc23)c(F)c1
- pIC50 [1]: 5.95

SMILES: CCN(CC)C(=O)c1cc2nccc(Oc3ccc(NC(=S)NC(=O)Cc4ccccc4)cc3F)c2s1
- pIC50 [1]: 6.41
- pIC50 [3]: 6.94

SMILES: COC(=O)c1cc2nccc(Oc3ccc(NC(=S)NC(=O)Cc4ccccc4)cc3F)c2s1
- pIC50 [1]: 7.05

SMILES: O=C(Cc1ccccc1)NC(=S)Nc1ccc(Oc2ccnc3cc(C(=O)N4CCOCC4)sc23)c(F)c1
- pIC50 [1]: 6.54
- pIC50 [3]: 6.90

SMILES: Cn1cccc1-c1cc2nccc(Oc3ccc(NC(=S)NC(=O)Cc4ccccc4)cc3F)c2s1
- pIC50 [1]: 7.51
- pIC50 [2]: 6.97
- pIC50 [3]: 7.31

SMILES: CSc1cc2nccc(Oc3ccc(NC(=S)NC(=O)Cc4ccccc4)cc3F)c2s1
- pIC50 [1]: 6.46

SMILES: O=C(Cc1ccccc1)NC(=S)Nc1ccc(Oc2ccnc3cc(-c4cccnc4)sc23)c(F)c1
- pIC50 [1]: 6.95

The next molecules have a higher pIC50 [1] than those just listed; values first:

- pIC50 [1]: 7.60
- pIC50 [2]: 7.46
- pIC50 [3]: 6.97
SMILES: CCn1ccnc1-c1cc2nccc(Oc3ccc(NC(=S)NC(=O)Cc4ccccc4)cc3F)c2s1

- pIC50 [1]: 7.72
SMILES: CN(C)C(=O)c1cc2nccc(Oc3ccc(NC(=S)NC(=O)Cc4ccccc4)cc3F)c2s1

- pIC50 [1]: 7.77
SMILES: O=C(Cc1ccccc1)NC(=S)Nc1ccc(Oc2ccnc3cc(-c4ccccn4)sc23)c(F)c1

- pIC50 [1]: 7.96
- pIC50 [2]: 7.66
- pIC50 [3]: 7.28
SMILES: CCn1cnc(-c2cc3nccc(Oc4ccc(NC(=S)NC(=O)Cc5ccccc5)cc4F)c3s2)c1

- pIC50 [1]: 8.00
- pIC50 [2]: 7.92
- solubility [4]: 30 µg/mL (≈ 58 µM)
- half-life [5]: 1.2 h
- clearance [6]: 5.5 mL/min/kg
- Vd [7]: 0.25 L/kg
- Tmax [8]: 3.5 h
- Cmax [9]: 140 nM
- AUC [10]: 0.74 µM·h
- bioavailability [11]: 12%
- half-life [12]: 5.8 h
- CL [13]: 18.3 mL/min/kg
- Vd [14]: 1.5 L/kg
- Tmax [15]: 1.1 h
- Cmax [16]: 210 nM
- AUC [17]: 0.74 µM·h
- F [18]: 42%
- pIC50 [19]: 7.52
- Inhibition [25]: Not Active
- inhibition [26]: 91%
- inhibition [27]: 100%
- inhibition [28]: < 5%
- inhibition [29]: 80%
- inhibition [30]: 81%
- inhibition [31]: 96%
- inhibition [32]: 92%
- inhibition [33]: 91%
- inhibition [34]: 99%
- inhibition [35]: < 5%
- inhibition [36]: < 5%
- inhibition [37]: < 5%
- inhibition [38]: < 5%
- inhibition [39]: < 5%
- inhibition [40]: < 5%
SMILES: Cn1cnc(-c2cc3nccc(Oc4ccc(NC(=S)NC(=O)Cc5ccccc5)cc4F)c3s2)c1
- inhibition in vivo at 20 mg/kg [20]: 41%
- inhibition in vivo at 20 mg/kg [21]: 57%
- inhibition in vivo at 20 mg/kg [22]: 41%
- inhibition in vivo at 20 mg/kg [23]: 61%
- inhibition in vivo at 20 mg/kg [24]: 94%
